“Also recorded” adds a separate entry of the source.
Legend:
[1] = target: T1, PAK1^T423E (Homo sapiens, UniProt Q13153, T423E); settings: reported; ref [11], [12]; cited from earlier work
[2] = test system: Wt-PAK1 (full-length); settings: reported; ref [11], [12]; cited from earlier work
[3] = target: PBD of PAK1 (Wt-PBD) (Homo sapiens, UniProt Q13153); experiment: SPR binding to immobilized GST-PBD; settings: Kd for the compound–PBD interaction, 25 °C, 1:1 Langmuir model
Summary of the method: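 GST (reference) and wild-type GST-PBD amine-coupled to CM5 chips at about 10 000 RU. Runs at 25 °C in 10 mM HEPES, 150 mM NaCl, 0.005% P20, 0.4% DMSO, pH 7.4. Test compound injected at 12.5, 25, 50 or 100 μM, 20 μl min⁻¹. Kd taken as kd/ka from a 1:1 Langmuir fit. At least three independent experiments.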

[4] = target: full-length PAK3 (Homo sapiens, UniProt O75914); experiment: In vitro inhibition of PAK family members, PAK3; assay type: biochemical; settings: 40 μM, with Cdc42•GTP
[5] = test system: HeLa cells; experiment: Cell viability / cytotoxicity; assay type: cell-based; settings: for Light-induced cytotoxicity: during FRET analysis
Summary of the method: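 HeLa seeded at 2 × 10⁵ cells per ml. Test compound at 20 μM final for 2, 4, 6, 8 or 12 h at 37 °C. WST-8 then added (10% v/v final) for 2 h at 37 °C; absorbance read at 450 nm.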

[6] = target: myc-PAK3 (pT421) in HeLa cells (Homo sapiens, UniProt O75914); experiment: Sorbitol-induced PAK3 autophosphorylation in cells; assay type: cell-based; settings: 20 μM for 2 h, then 0.4 M sorbitol
Summary of the method: (§1)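 HeLa transfected (Lipofectamine, 24 h) with 2 μg myc-PAK1 or myc-PAK3 cDNA. Cells exposed to test compound 2 h, then 0.4 M sorbitol 0.5 h; lysed in HEPES/Triton buffer with NaF and vanadate. Immunoblotted with anti-phospho-group I PAK antibody (PAK1 T423; PAK3 T421); myc-PAK levels by anti-Myc; chemiluminescent detection; ≥3 experiments.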

[7] = target: PAK1^T423E/LL (H83L/H86L) (Homo sapiens, UniProt Q13153, H83L/H86L/T423E); experiment: In vitro kinase assay with LL mutant of active PAK1; assay type: biochemical; settings: 40 μM, 0.5 h
Summary of the method: (§2)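 Preincubated with test compound or DMSO 0.5 h, 30 °C, then 5 μCi [γ-³²P]ATP 0.5 h, 30 °C. 15% SDS-PAGE; MBP phosphorylation read by autoradiography; total MBP immunoblot as loading control; ≥3 experiments.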

[8] = target: YFP-PBD and CFP-V12Cdc42 fusion proteins in HeLa cells (Homo sapiens, UniProt Q13153); experiment: FRET analysis of V12Cdc42–PBD interaction in cells; assay type: cell-based; settings: 20 μM, 1.5 h
Summary of the method: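 HeLa on poly-L-lysine-coated coverslips transfected with YFP-PBD and CFP-V12Cdc42 plasmids. At 12 h post-transfection, DMSO or 20 μM test compound applied and imaged over 1.5 h (ex 433 nm; em 475 nm CFP, 530 nm FRET). Background-subtracted FRET/CFP ratio used as efficiency, normalised to time zero = 1; 16 cells per compound.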

[9] = test system: pMEK1^S298 in 293T cells; experiment: MEK1 S298 phosphorylation downstream of PAK1; assay type: cell-based; settings: 293T cells with myc-PAK1 and GFP-V12Cdc42, 20 μM, 2 h
Summary of the method: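 293T co-transfected with myc-PAK1 and GFP-V12Cdc42. After 24 h, test compound at 20 μM for 2 h. Lysates immunoblotted for pPAK1 T423 and pMEK S298; expressed proteins checked with anti-Myc and anti-GFP. Membranes blocked in 3% BSA/TBS-T, primary antibody 1 h RT, HRP secondary, chemiluminescence. At least three independent experiments.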

[10] = target: PBD-LL (H83L/H86L) (Homo sapiens, UniProt Q13153, H83L/H86L); experiment: SPR binding to mutated PBD; settings: 100 μM compound
Summary of the method: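 GST-tagged wild-type or H83L/H86L PAK1 PBD was expressed in E. coli, purified on glutathione-Sepharose, and amine-coupled to CM5 chips (~10 000 RU), with GST as control. Test compound (100 μM) was flowed at 20 μl min⁻¹, 25 °C, in 10 mM HEPES, 150 mM NaCl, 0.005% P20, 0.4% DMSO, pH 7.4. Sensorgrams were representative of ≥3 independent experiments.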

[11] = test system: R1K3 (PAK1 CD replaced by PAK3 CD) in HeLa cells; experiment: CD-swapping experiment, R1K3; assay type: cell-based; settings: 20 μM for 2 h, then 0.4 M sorbitol
[12] = target: full-length PAK1 (Homo sapiens, UniProt Q13153); experiment: In vitro inhibition of PAK family members, PAK1; assay type: biochemical; settings: 40 μM, with Cdc42•GTP
[13] = target: T1, PAK1^T423E; experiment: In vitro PAK1 assay with active PAK1; assay type: biochemical; settings: 0.5 h; 40 μM in Figure 3c
Summary of the method: as §2

[14] = target: myc-PAK1 (pT423) in HeLa cells (Homo sapiens, UniProt Q13153); experiment: Sorbitol-induced PAK1 autophosphorylation in cells; assay type: cell-based; settings: 20 μM for 2 h, then 0.4 M sorbitol
Summary of the method: as §1

[15] = target: Cdc42–PBD interaction (PBD of PAK1) (Homo sapiens, UniProt Q13153); experiment: ELISA of the Cdc42–PBD interaction; assay type: binding
Summary of the method: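 Wells coated overnight at 4 °C with His-tagged PAK1 PBD (1 μg ml⁻¹) in carbonate–bicarbonate buffer, pH 9.6; TBS-T washes. GST-Cdc42 loaded with GTPγS (0.5 h, RT), then GST-Cdc42(GTPγS) (100 ng ml⁻¹) with test compound for 0.5 h RT and 1 h 37 °C. Bound Cdc42 detected with HRP-anti-GST (200 ng ml⁻¹, 1 h, 37 °C) and ABTS (pH 5.6, 15–30 min); stopped with 1% SDS; A405.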

[16] = target: Cdc42–PBD interaction (Homo sapiens, UniProt Q13153); experiment: SPR of Cdc42•GTP binding to immobilized PBD in presence of compound; settings: 10 µM compound
Sequence of Cdc42–PBD interaction (Q13153 67-150): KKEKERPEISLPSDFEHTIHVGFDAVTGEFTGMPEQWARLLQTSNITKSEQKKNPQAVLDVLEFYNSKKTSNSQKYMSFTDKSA

Sequence of Cdc42–PBD interaction (PBD of PAK1) (Q13153 67-150): as above
Sequence of full-length PAK1 (Q13153 whole entry): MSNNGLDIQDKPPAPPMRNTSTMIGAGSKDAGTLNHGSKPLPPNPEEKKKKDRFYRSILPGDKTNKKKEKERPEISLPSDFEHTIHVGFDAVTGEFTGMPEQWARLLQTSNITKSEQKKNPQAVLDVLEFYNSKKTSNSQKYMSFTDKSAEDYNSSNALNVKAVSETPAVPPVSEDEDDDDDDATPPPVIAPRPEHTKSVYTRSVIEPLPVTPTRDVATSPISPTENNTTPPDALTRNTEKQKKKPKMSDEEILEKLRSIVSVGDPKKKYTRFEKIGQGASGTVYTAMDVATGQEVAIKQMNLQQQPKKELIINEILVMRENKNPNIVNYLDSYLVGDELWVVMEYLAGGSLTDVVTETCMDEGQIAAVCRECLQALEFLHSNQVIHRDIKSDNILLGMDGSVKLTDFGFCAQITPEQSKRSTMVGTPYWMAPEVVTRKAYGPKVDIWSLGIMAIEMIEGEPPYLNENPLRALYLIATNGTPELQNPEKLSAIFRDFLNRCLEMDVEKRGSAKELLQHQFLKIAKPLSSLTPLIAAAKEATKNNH
Sequence of myc-PAK1 (pT423) in HeLa cells (Q13153 whole entry): as above
T1 sequence (Q13153 whole entry T423E): as the sequence (Q13153 whole entry) above, with T423E counted along it
Sequence of myc-PAK3 (pT421) in HeLa cells (O75914 1-544 isoform O75914-2): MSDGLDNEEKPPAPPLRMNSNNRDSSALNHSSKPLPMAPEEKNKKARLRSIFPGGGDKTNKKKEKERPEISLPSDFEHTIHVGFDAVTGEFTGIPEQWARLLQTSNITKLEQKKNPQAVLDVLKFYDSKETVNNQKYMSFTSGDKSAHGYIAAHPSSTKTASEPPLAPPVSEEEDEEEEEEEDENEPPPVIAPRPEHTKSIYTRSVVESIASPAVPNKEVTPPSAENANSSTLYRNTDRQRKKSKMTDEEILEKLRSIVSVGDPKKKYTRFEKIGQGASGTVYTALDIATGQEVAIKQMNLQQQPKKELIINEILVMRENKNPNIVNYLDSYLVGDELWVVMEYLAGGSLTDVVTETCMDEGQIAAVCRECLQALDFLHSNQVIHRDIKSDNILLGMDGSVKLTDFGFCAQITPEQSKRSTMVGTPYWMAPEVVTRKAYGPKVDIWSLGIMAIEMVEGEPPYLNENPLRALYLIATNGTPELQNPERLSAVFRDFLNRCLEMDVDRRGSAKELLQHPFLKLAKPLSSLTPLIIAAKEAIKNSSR
Sequence of PBD-LL (H83L/H86L) (Q13153 67-150 H83L/H86L): as the sequence (Q13153 67-150) above, with H17L, H20L counted along it
Sequence of PBD of PAK1 (Wt-PBD) (Q13153 67-150): as the sequence (Q13153 67-150) above
Sequence of full-length PAK3 (O75914 1-544 isoform O75914-2): as the sequence (O75914 1-544 isoform O75914-2) above
Sequence of PAK1^T423E/LL (H83L/H86L) (Q13153 whole entry H83L/H86L/T423E): as the sequence (Q13153 whole entry) above, with H83L, H86L, T423E counted along it
Sequence of YFP-PBD and CFP-V12Cdc42 fusion proteins in HeLa cells (Q13153 67-150): as the sequence (Q13153 67-150) above

Row | Inhibition of full-length PAK1 (MBP phosphorylation) [12] | Inhibitory activity on the Cdc42–PBD interaction [15] | SMILES | Kd [3] | Binding affinity to PBD-LL compared with Wt-PBD [10] | Inhibition of sorbitol-activated R1K3 [11] | PAK1 autophosphorylation (pT423) [14] | Light-induced cytotoxicity [5] | Interference with the Cdc42–PBD interaction [16] | other results
1 |  |  | Oc1ccc2ccccc2c1SSc1c(O)ccc2ccccc12 [IPA-3, 2,2′-dihydroxy-1,10-dinaphthyldisulfide] |  |  |  |  |  |  | Susceptibility of PAK1^T423E to inhibition [1]: not susceptible to inhibition; Inhibition of Cdc42-dependent activation of wild-type group I PAKs [2]: effectively inhibit
2 |  | high inhibitory activities | COC(=O)C1=CC(=O)c2ccccc2C1=O [compound 8, 2-methoxycarbonyl-1,4-naphthoquinone] | < 7 µM | significantly reduced (to approximately half of those for Wt-PBD binding) |  |  |  |  | 
3 | selective inhibition of PAK1 | high inhibitory activities | O=C1C=C(Br)C(=O)c2ccccc21 [compound 13, 2-Bromo-1,4-NQ] |  |  |  | only weakly suppressed | light-induced cytotoxicity | effectively interfered with the Cdc42–PBD interaction | 
4 | selective inhibition of PAK1 | high inhibitory activities | O=C1C=C(Cl)C(=O)c2ccccc21 [compound 14, 2-Chloro-1,4-NQ] |  |  | almost completely inhibited | greatly suppressed; also recorded: almost completely inhibited | light-induced cytotoxicity | effectively interfered with the Cdc42–PBD interaction | 

Row | SMILES | Inhibition of full-length PAK1 (MBP phosphorylation) [12] | Inhibitory activity on the Cdc42–PBD interaction [15] | Kd [3] | Binding affinity to PBD-LL compared with Wt-PBD [10] | Inhibition of sorbitol-activated R1K3 [11] | PAK1 autophosphorylation (pT423) [14] | Light-induced cytotoxicity [5] | Interference with the Cdc42–PBD interaction [16] | other results
5 | O=C1C=CC(=O)c2ccccc21 [compound 7, 1,4-naphthoquinone] | suppressed the activities of both PAK1 and PAK3 to a similar degree |  | < 7 µM | significantly reduced (to approximately half of those for Wt-PBD binding) | almost completely inhibited | greatly suppressed; also recorded: almost completely inhibited |  |  | Inhibition of full-length PAK3 (MBP phosphorylation) [4]: suppressed the activities of both PAK1 and PAK3 to a similar degree; Cytotoxicity ([5]; HeLa cells, 20 μM): no significant cytotoxicity; PAK3 autophosphorylation (pT421) [6]: greatly suppressed; also recorded: specifically inhibited; Inhibitory effect on PAK1^T423E/LL [7]: little inhibitory effect; FRET efficiency [8]: decreased; pMEK1^S298 levels [9]: markedly decreased; MBP phosphorylation by PAK1^T423E [13]: markedly suppressed
